pEC50, pIC50: −log10 of the molar value.
Key:
[1] = test system: Hepatitis C virus; test: Inhibition of recombinant HCV genotype 1b NS5B polymerase activity after 3 hrs by scintillation proximity assay; parameters: species or system Hepatitis C virus subtype 1b
In short: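 Started with 450 nM oligo-U12 primer, 30 nM UTP, 75 nM poly(A) template and ³H-UTP; 3 h at room temperature, scintillation proximity read-out. Duplicates, ≥2 repeats; IC₅₀ from eight serial dilutions.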

[2] = Inhibition of HCV NS5b RNA-dependent RNA polymerase; parameters: species or system Hepacivirus hominis
[3] = test system: Hepatitis C virus; test: Antiviral activity against HCV genotype 1b infected in human HuH7 cells assessed as reduction in luciferase activity at 10 uM after 3 days; type: functional, Hepacivirus hominis, Huh-7; parameters: scale not given: the % may be the effect or the level left
In short: (§1)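 Huh-7/HCV1b-Rluc genotype 1b replicon cells plated at 6 × 10³/well without G418; next day compound in DMSO added, 37 °C/5% CO₂ for 3 days. Live-cell renilla luciferase substrate (1:1000) added, luminescence read immediately. Triplicates, ≥2 independent runs. Single-point tests at 10 µM with ribavirin (10 µM) and 2'-C-methyl adenosine (500 nM) controls; EC₅₀ from eight serial dilutions versus vehicle.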

[4] = Cytotoxicity against human HuH7 cells infected with HCV1b assessed as cell viability at 10 uM after 3 days by MTS assay; type: cell-based, Huh-7; details: read-out: Activity
In short: (§2)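 Replicon cells (Huh-7/HCV1b-Rluc) seeded at 6 × 10³/well minus G418, then exposed next day to compound in DMSO for three days at 37 °C/5% CO₂. Viability read with MTS reagent (CellTiter 96 AQueous One) by absorbance at […]. CC₅₀ taken as concentration reducing proliferation by 50%, fitted from eight serial dilutions against vehicle-treated cells.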

[5] = test system: Hepatitis C virus; test: Antiviral activity against HCV genotype 1b infected in human HuH7 cells after 3 days by renilla luciferase reporter assay; type: functional, organism-based, Hepacivirus hominis; details: Huh-7, 72 h; in short: as §1
[6] = Cytotoxicity against human HuH7 cells infected with HCV1b after 3 days by MTS assay; type: cell-based, Huh-7; in short: as §2
[7] = Therapeutic index, ratio of CC50 for human HuH7 cells infected with HCV1b to EC50 for HCV genotype 1b; type: cell-based, Huh-7; details: read-out: Ratio CC50/EC50
In short: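 Index computed as CC₅₀/EC₅₀, both values from 3-day assays in Huh-7/HCV1b-Rluc replicon cells: EC₅₀ from renilla luciferase signal, CC₅₀ from MTS absorbance at 450 nm, each fitted from eight serial dilutions against vehicle.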

Row | Compound | pIC50 [1] | pIC50 [2] | Activity [3] [%] | viability at 72 h, 10 µM [4] [%] | pEC50 [5] | CC50 at 72 h [6] [µM] | selectivity ratio [7]
1 | N#Cc1cc(COc2cccc(C(=O)/C=C(\O)C(=O)O)c2)c(Cl)cc1Cl | 7.82 | 7.35 |  |  |  |  | 
2 | O=C1Cc2cc(-c3ccc(F)c(F)c3)ccc2C(=O)N1O |  |  | 78 | 34 |  |  | 
3 | O=C1Cc2cc(-c3ccsc3)ccc2C(=O)N1O | 5.05 |  | 72 | 100 | 4.36 | 98 | 2.2
4 | Cc1ccc(-c2ccc3c(c2)CC(=O)N(O)C3=O)o1 | 4.74 |  | 76 | 87 | 5.37 | 11 | 2.6
5 | O=C1Cc2ccc(-c3cc4ccccc4o3)cc2C(=O)N1O |  |  | 83 | 33 |  |  | 
6 | O=C1Cc2cc(-c3cc4ccccc4o3)ccc2C(=O)N1O |  |  | 73 | 46 |  |  | 
7 | O=C1Cc2cc(-c3cccc4c3oc3ccccc34)ccc2C(=O)N1O |  |  | 98 | 28 |  |  | 
8 | O=C1Cc2ccc(-c3ccc(F)c(Cl)c3)cc2C(=O)N1O | 5.15 |  | 30 | 83 |  |  | 
9 | O=C1Cc2cc(-c3ccc(C(F)(F)F)cc3)ccc2C(=O)N1O |  |  | 93 | 29 |  |  | 
10 | O=C1Cc2cc(-c3ccc(F)cc3)ccc2C(=O)N1O | 4.70 |  | 73 | 90 | 5.02 | 11 | 1.2
11 | O=C1Cc2cc(-c3csc4ccccc34)ccc2C(=O)N1O |  |  | 95 | 34 |  |  | 
12 | O=C1Cc2ccc(-c3ccc(F)c(F)c3)cc2C(=O)N1O |  |  | 100 | 33 |  |  | 
13 | O=C1Cc2cc(-c3ccco3)ccc2C(=O)N1O | 5.89 |  | 89 | 96 | 5.72 | 13 | 6.8
14 | COc1cccc(-c2ccc3c(c2)C(=O)N(O)C(=O)C3)c1 |  |  | 54 | 37 |  |  | 
15 | CS(=O)(=O)c1ccc(-c2ccc3c(c2)CC(=O)N(O)C3=O)cc1 |  |  | 3 | 100 |  |  | 
16 | O=C1Cc2ccc(I)cc2C(=O)N1O | 4.82 |  | 79 | 86 | 5.41 | 27 | 6.9
17 | C[C@@]1(O)[C@H](O)[C@@H](CO)O[C@H]1n1cnc2c(N)ncnc21 |  |  |  |  |  | 55 | 270
18 | O=C1Cc2cc(-c3ccc4c(c3)OCO4)ccc2C(=O)N1O |  |  | 28 | 79 |  |  | 
19 | NC(=O)c1ncn([C@@H]2O[C@H](CO)[C@@H](O)[C@H]2O)n1 [RIBAVIRIN] |  |  |  |  | 4.85 | 32 | 2.3
20 | O=C1Cc2cc(-c3ccoc3)ccc2C(=O)N1O | 4.96 |  | 100 | 52 |  |  | 
21 | O=C1Cc2cc(-c3cccc(-c4ccccc4)c3)ccc2C(=O)N1O |  |  | 95 | 23 |  |  | 
22 | O=C1Cc2cc(-c3cccs3)ccc2C(=O)N1O | 5.14 |  | 93 | 100 | 5.77 | 18 | 11
23 | O=C1Cc2ccc(-c3cccs3)cc2C(=O)N1O |  |  | 99 | 21 |  |  | 
24 | O=C1Cc2cc(-c3cccc4c3sc3ccccc34)ccc2C(=O)N1O |  |  | 95 | 32 |  |  | 
25 | O=C1Cc2ccc(-c3ccco3)cc2C(=O)N1O | 4.74 |  | 51 | 21 |  |  | 
